Results on 37 sequences are retold here after the array DNA melting data of Ke et al. (doi:10.1101/2024.01.08.574731).

The nature of series [1]: melting temperature; fluorescence melt of hairpins on a sequencing array, two-state fit, raised by 9.35 °C to match UV melts. The settings on record: sodium 0.088 M. In a few lines: (§1)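 Folding enthalpy and melting temperature were estimated with bootstrapped two-state fits and combined across four replicates by inverse-variance weighting, with fitted temperatures raised by 9.35 °C to match UV melts. The data were Cy3 fluorescence of library hairpins, with annealed Cy3 and quencher oligos, on a sequenced MiSeq flow cell in 50 mM Na-HEPES pH 8.0, 25 mM NaCl, imaged in 2.5 °C steps up to 60 °C and normalised to pre-quench Cy3 and control constructs.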

The nature of series [2]: folding enthalpy; higher = less favourable; fluorescence melt of hairpins on a sequencing array, two-state fit. Particulars: sodium 0.088 M. In a few lines: as §1

Consider GGTAAGCGAAAGCTAACC (((.(((....))).))), for which the Tm in series [1] amounted to 50.1 °C. In addition, the folding enthalpy in series [2] was -33.4 kcal/mol.
The matching figures for GGTAAGCGAAAGCTCACC (((.(((....))).))): 46.9 °C and -25.5 kcal/mol.
In the case of GGTAAGGAAACTTACC ((((((....)))))), the Tm in series [1] is 50.3 °C. For the same sequence, the folding enthalpy in series [2] was -32.2 kcal/mol.
For GGTAAGGGAAACCTTACC (((((((....))))))), in that order: 57.5 °C and -46.1 kcal/mol.
For GGTAAGGGAAACCTTGCC ((.((((....)))).)), in that order: 48.3 °C and -29.6 kcal/mol.
The matching figures for GGTAATCCGAAAGGAACC (((..(((....)))))): 26 °C and -19.7 kcal/mol.
Take GGTAATGAAAATTACC ((((((....)))))): in series [1], the Tm is 48.4 °C. The folding enthalpy in series [2] is -32.4 kcal/mol.
The matching figures for GGTAATGCGAAAGCAACC (((..(((....)))))): 31.6 °C and -11.2 kcal/mol.
For GGTACACCGAAAGGTACC (((..(((....)))))), in that order: 41.1 °C and -20.5 kcal/mol.
For the sequence GGTACACGAAAGTGACC (((.(((....)))))), in series [1], the Tm was found to be 46.4 °C. In addition, the folding enthalpy in series [2] is -18.4 kcal/mol.
The matching figures for GGTACAGGAAACTGTATC (.(((((....))))).): 43.4 °C and -28.6 kcal/mol.
Consider GGTACCGAAAGGTGCACC ((((((....)))..))), for which the Tm in series [1] worked out at 40.3 °C. Further, the folding enthalpy in series [2] is -13.9 kcal/mol.
Regarding GGTACCGAAAGGTGTACC ((((((....)))..))), in series [1], the Tm amounted to 46.6 °C. Besides, the folding enthalpy in series [2] was -22.5 kcal/mol.
For GGTACCGAAAGGTTGACC ((((((....)))..))), in that order: 36 °C and -16.9 kcal/mol.
The matching figures for GGTACGGCGAAAGCCACC (((..(((....)))))): 38.1 °C and -10.6 kcal/mol.
For GGTACTCGAAAGAGACC (((.(((....)))))), in that order: 43.1 °C and -23.6 kcal/mol.
On to GGTACTGGAAACAATACC ((((.((....)).)))), for which the Tm in series [1] amounted to 26.7 °C. Moreover, the folding enthalpy in series [2] was -12 kcal/mol.
For GGTACTGGAAACAGTGCC ((.((((....)))).)), in that order: 54.9 °C and -41.8 kcal/mol.
As to GGTAGCCGAAAGGCCACC (((.(((....))).))), the Tm in series [1] came to 52.2 °C. Further, in series [2], the folding enthalpy is -19.5 kcal/mol.
In the case of GGTAGCGAAAGCTTTACC ((((((....)))..))), the Tm in series [1] is 34.4 °C. The folding enthalpy in series [2] was -15.7 kcal/mol.
Regarding GGTAGGTCGAAAGACACC (((..(((....)))))), the Tm in series [1] came to 35.3 °C. Moreover, the folding enthalpy in series [2] is -16.5 kcal/mol.
The matching figures for GGTAGTCGAAAGACGACC (((.(((....))).))): 54.2 °C and -44.9 kcal/mol.
For GGTAGTGGAAACACTATC (.(((((....))))).), in that order: 43.5 °C and -23.4 kcal/mol.
The matching figures for GGTAGTGGAAACGCTACC (((((.(....).))))): 51.7 °C and -34.9 kcal/mol.
Regarding GGTATACGAAAGTACACC (((.(((....))).))), in series [1], the Tm came to 40 °C. Besides, the folding enthalpy in series [2] is -28.7 kcal/mol.
Turning to GGTATAGCGAAAGCTACC (((..(((....)))))), the Tm in series [1] was found to be 39.6 °C. For the same sequence, in series [2], the folding enthalpy is -15.4 kcal/mol.
For GGTATAGGAAACTGTACC ((((.((....)).)))), in that order: 43 °C and -31.3 kcal/mol.
For GGTATCGAAAGATATACC ((((((....)))..))), in that order: 34 °C and -19.7 kcal/mol.
For GGTATCGAAAGATTAACC ((((((....)))..))), in that order: 30.3 °C and -17 kcal/mol.
As for GGTATCGAAAGATTTACC ((((((....)))..))), the Tm in series [1] was found to be 28.5 °C. Also, the folding enthalpy in series [2] is -27.8 kcal/mol.
For GGTATCGGAAACGGTATC (.((.((....)).)).), in that order: 30.9 °C and -26.1 kcal/mol.
For GGTATGGCGAAAGCCACC (((..(((....)))))), in that order: 38.9 °C and -8.56 kcal/mol.
For GGTATGGGAAACCATGCC ((.((((....)))).)), in that order: 51.3 °C and -37.4 kcal/mol.
For GGTATGGGAAACTATGCC ((.((.(....).)).)), the Tm in series [1] is 30.9 °C. In series [2], the folding enthalpy was -23.7 kcal/mol.
GGTATTCGAAAGAAAACC (((.(((....))).))): in series [1], the Tm turned out to be 39.3 °C. Also, the folding enthalpy in series [2] was -32.8 kcal/mol.
The matching figures for GGTATTCGAAAGAAACC (((.(((....)))))): 31.7 °C and -16.9 kcal/mol.
For GGTATTGCGAAAGCAACC (((..(((....)))))), in series [1], the Tm worked out at 29.4 °C. Further, the folding enthalpy in series [2] is -10 kcal/mol.
